The EternaBench riboswitch data

Test system: MS2 coat protein
Assay: apparent Kd, MS2 coat protein; higher = weaker binding; RNA-MaP array; FMN 200 µM where present
Method in brief: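 Two titrations, one without ligand and one with constant ligand, were run with SNAP-549-labelled MS2 coat protein from 0.7 or 1.5 nM, doubling to 3 µM. The targets were designs transcribed by stalled E. coli RNA polymerase on Illumina sequencing-chip clusters, in 100 mM Tris-HCl pH 7.5, 80 mM KCl, 4 mM MgCl2, BSA, DTT, yeast tRNA and Tween-20. The apparent Kd is the median of filtered per-cluster binding-curve fits, with green signal normalised to red-channel RNA signal and control-cluster median Fmax.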

[1] = designed as: OFF switch for flavin mononucleotide, no ligand
[2] = ligand present: flavin mononucleotide, designed as: OFF switch for flavin mononucleotide
[3] = designed as: ON switch for flavin mononucleotide, no ligand
[4] = ligand present: flavin mononucleotide, designed as: ON switch for flavin mononucleotide

Sequence: GUACUGAAGCUUUGCUUUAGUCGUACAUGAGGAUCACCCAUGUAGGAUAUGGUAGGCAUUGCUUACUAGAAGGAUAGAGUGAUC
- apparent Kd [1]: 85 nM
- apparent Kd [2]: 54.9 nM

Sequence: GUACUGUAGUGAGGAUAUACGAGUACGAUAGUACGGCGAUCCAUAUAUACAUGAGGAUCACCCAUGUAGAAGGCACUUCAGUAC
- apparent Kd [1]: 8.66 nM
- apparent Kd [2]: 109 nM

Sequence: GUAGAGUAAGGAUAUACUGAAUAGGAUAGAAUGGUUAGAAAGUAGAAGGUACAUGAGGAUCACCCAUGUAAUGU
- apparent Kd [1]: 20.3 nM
- apparent Kd [2]: 19.7 nM

Sequence: GUAGAGUCAGGAUAUACAGAAAGUGGCUGGAAAACAGUGGCACAUGAGGAUCACCCAUGUAGAAGGGACUCUAC
- apparent Kd [1]: 89.4 nM
- apparent Kd [2]: 215 nM

Sequence: GUAGCACAUGAUUUACAUGAGGAUCACCCAUGUAACAUGGGUAAGGAUAUUGAUGUGAAGUUAAUCAAGAAGGUACUAUGCUAC
- apparent Kd [3]: 9.65 nM
- apparent Kd [4]: 6.35 nM

Sequence: GUAGCAUACCGAGGAUAUUCCCGGAAACGGAAAACAUGAGGAUCACCCAUGUGGCGAAAGCCUUGGGAGAAGGCGGAAUGCUAC
- apparent Kd [3]: 25.4 nM
- apparent Kd [4]: 19.4 nM

Sequence: GUAGCAUAGACAGGAUAUCUAUACCCGAAAGGGACAUGAGGAUCACCCAUGUUGCGAAAGCGGUGGGAGAAGGGUCUAUGCUAC
- apparent Kd [3]: 25.4 nM
- apparent Kd [4]: 6.04 nM

Sequence: GUAGCCGACCAGAAGGGUGACAUGAGGAUCACCCAUGUAGAUGUGUUCCCGCUUGGGAGCCGUCCACAGGAUAUGGUUGGUUAU
- apparent Kd [3]: 54.1 nM
- apparent Kd [4]: 38.3 nM

Sequence: GUAGCUAUCGGAGGAUAUCCUUAGCGGAAACGCACAUGAGGAUCACCCAUGUAAAUAAAUAAUUGGGAGAAGGCCGAUAGCUAC
- apparent Kd [3]: 107 nM
- apparent Kd [4]: 16.8 nM

Sequence: GUAGCUAUCGGAGGAUAUUCAUACCGGAAACGGACAUGAGGAUCACCCAUGUGGCGAAAGUCUUGGGAGAAGGCCGAUAGCUAC
- apparent Kd [3]: 75.5 nM
- apparent Kd [4]: 6.28 nM

Sequence: GUAGCUAUCGGAGGAUAUUCAUACCGUAAACGGACAUGAGGAUCACCCAUGUAGCGAAAGCCUUGGGAGAAGGCCGAUAGCUAC
- apparent Kd [3]: 942 nM
- apparent Kd [4]: 88.8 nM

Sequence: GUAGCUAUCGGAGGAUAUUCAUAUCGGAAACGGACAUGAGGAUCACCCAUGUGGCGAAAGCCUUGGGAGAAGGCCGAUAGCUAC
- apparent Kd [3]: 144 nM
- apparent Kd [4]: 9.42 nM

Sequence: GUAGGAAUCACAGGAUAUGCAUGCGCCGCUUCGAUCUACAUGAGGAUCACCCAUGUGUGGUCCGUGUAGAAGGGUGUUUGCUAC
- apparent Kd [3]: 80.8 nM
- apparent Kd [4]: 34.7 nM

Sequence: GUAGUCAGUAAUGAAAGCCCGGGCGCAGAAGGCCAGACACAUGAGGAUCACCCAUGUAUCCCUAUGGAGGAUAUGUGUCACGUG
- apparent Kd [3]: 113 nM
- apparent Kd [4]: 30.5 nM

Sequence: GUAGUGUAGUGAGGAUAUACGAGAUCGAUAGAUCGGCGAUCCAAUUAUACAUGAGGAUCACCCAUGUAGAAGGCACUUCACUAC
- apparent Kd [1]: 10.1 nM
- apparent Kd [2]: 59.2 nM

Sequence: GUAGUGUAUGUAGGAUAUGUGAAGCAAAGCUUCACAGAAGGACAUGAGGAUCACCCAUGUAUUGCAGCCUGCAAUCAGGCUGCU
- apparent Kd [1]: 41 nM
- apparent Kd [2]: 144 nM

Sequence: GUAUAUAUUACAUGAGGAUCACCCAUGUCAGAACGGGUAAUCAGAAGGUAUUAUUAGAGAAAGGGUAAGGAUAUGAUUAUAUAU
- apparent Kd [3]: 605 nM
- apparent Kd [4]: 224 nM

Sequence: GUAUCCGCUGAGGAUAUAAACUCCCUUGAGGGUUUAGAAGGCAGCACAUGAGGAUCACCCAUGUGGUAAGUUUG
- apparent Kd [1]: 17.1 nM
- apparent Kd [2]: 29.2 nM

Sequence: GUAUCUUACCGAGGAUAUUUACGAUUAGUGUAGACAUGAGGAUCACCCAUGUGGCCUUAGUCACGGGAGAAGGCGGUUUGAUAC
- apparent Kd [3]: 233 nM
- apparent Kd [4]: 59 nM

Sequence: GUAUGGAGUACAGGAUAUGUAAGUUUUAAGUGUAUUGGUUAUUACUUAACAACAGAAGGGUAUUACAUGAGGAUCACCCAUGUA
- apparent Kd [3]: 13.4 nM
- apparent Kd [4]: 11 nM

Sequence: GUCAAGUGAGGAUAUGAUUGUACAGCAGACUAGCGUCUGCAUCAGAAGGCACAUGAGGAUCACCCAUGUUUGUC
- apparent Kd [1]: 20.6 nM
- apparent Kd [2]: 17.1 nM

Sequence: GUCAGCUCGAGAGGAUAUACAACACUGCUUCGGCAGUGUAUUAAGAUCACAUGAGGAUCACCCAUGUAGAAGGCACGAGCUGAU
- apparent Kd [1]: 9.31 nM
- apparent Kd [2]: 89.2 nM

Sequence: GUCAGCUCGUCAGGAUAUACGUCACUGCUUCGGCAGUGUGGUAAGAUCACAUGAGGAUCACCCAUGUAGAAGGGACGAGCUGAA
- apparent Kd [1]: 11.8 nM
- apparent Kd [2]: 209 nM
